# Laboratory results as given in ChEMBL document CHEMBL4270665, “Biodegradable Amphipathic Peptide Hydrogels as Extended-Release System for Opioid Peptides” (J Med Chem, 2018).
# Calls of active or inactive are those of the source. The calls are words filed in the database; no cut-off is given here. Starred links: 1 amine or outer side, 2 acyl side, 3 side chain; linkers in the order of their positions; H or OH if unused. Non-standard residues stand in square brackets, D forms with d. Residues, ends and D or L forms follow the SMILES beside them. X1 = O=C1[C@@H](N[*:1])Cc2ccccc2CN1CCC(=O)[*:2]; Dmt = Cc1cc(O)cc(C)c1C[C@H](N)C(=O)O; β3hF = N[C@H](CC(=O)O)Cc1ccccc1
# What was measured:
# [1] = target: T1, Mu-type opioid receptor (Homo sapiens, UniProt P35372); test: Displacement of [3H]DAMGO from human MOR expressed in CHO cell membranes after 60 mins by liquid scintillation counting
# [2] = target: T1, Mu-type opioid receptor; test: Agonist activity at human MOR expressed in CHO cell membranes after 60 mins by [35S]GTPgammaS binding assay; type: functional
# Summary of the method: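 Membranes from CHO cells stably expressing human MOR; agonist-stimulated [35S]GTPγS binding. Potency given as EC50 and efficacy (full or partial agonism) measured at human MOR.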
# [3] = tested on: Mus musculus; test: Antinociceptive activity in CD1 mouse assessed as increase in tail-flick latency at 6.8 umol/kg, sc measured up to 8 hrs post dose; type: functional, organism-based
# Summary of the method: (§1)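 Peptide given as a solution, sc, with a saline control group. Radiant-heat tail-flick test read as %MPE over time, with AUC of the time curves calculated. 6−8 mice per group, mean ± SEM. Two-way ANOVA with Bonferroni post hoc test.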
# [4] = tested on: Mus musculus; test: Antinociceptive activity in CD1 mouse assessed as increase in tail-flick latency at 5.8 umol/kg, sc measured after 8 hrs post dose; type: functional, organism-based
# [5] = tested on: Mus musculus; test: Antinociceptive activity in CD1 mouse assessed as increase in tail-flick latency at 0.56 umol, sc co-formulated with H-Phe-Gln-Phe-Gln-Phe-Lys-NH2 measured up to 72 hrs post dose; type: functional, organism-based
# Summary of the method: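 Mice received peptide (0.56 μmol/mouse) co-formulated with hydrogelator at 2% (v/w), sc in 150 μL per mouse. Controls were hydrogelator alone or saline. Radiant-heat tail-flick test read as %MPE over time, with AUC calculated. 6−8 mice per group, mean ± SEM. Two-way ANOVA with Bonferroni post hoc test.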
# [6] = target: T1, Mu-type opioid receptor; test: Agonist activity at human MOR expressed in human U2OS cells co-expressing enzyme acceptor-tagged beta-arrestin2 fusion protein assessed as induction of beta-arrestin2 recruitment preincubated for 90 mins measured by PathHunter assay; type: functional, cell-based
# [7] = tested on: Mus musculus; test: Antinociceptive activity in sc dosed CD1 mouse assessed as increase in tail-flick latency measured up to 24 hrs post dose; type: functional, organism-based
# [8] = tested on: Mus musculus; test: Antinociceptive activity in CD1 mouse assessed as increase in tail-flick latency at 0.30 umol, sc co-formulated with H-Phe-Glu-Phe-Gln-Phe-Lys-NH2 measured up to 72 hrs post dose; type: functional, organism-based
# [9] = tested on: Mus musculus; test: Antinociceptive activity in CD1 mouse assessed as increase in tail-flick latency at 1.8 umol/kg, sc measured after 4 hrs post dose; type: functional, organism-based
# [10] = tested on: Mus musculus; test: Antinociceptive activity in CD1 mouse assessed as increase in tail-flick latency at 13 umol/kg, sc measured up to 96 hrs post dose relative to control; type: functional
# [11] = Prodrug conversion in human plasma assessed as H-Dmt-DArg-Phe-Phe-Gln-Phe-Gln-OH metabolite formation at 9 uM after 30 to 45 mins by LC-MS analysis; type: ADME, cell-free
# Summary of the method: (§2)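 Peptides were incubated in human plasma at 37 °C, and samples were collected at different time points. Half-life was calculated from the degradation profile. Major metabolites were identified by LC−MS analysis of the collected samples.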
# [12] = Prodrug conversion in human plasma assessed as H-Dmt-DArg-Phe-Phe-Gln-OH metabolite formation at 9 uM after 30 to 45 mins by LC-MS analysis; type: ADME, cell-free
# [13] = tested on: Mus musculus; test: Antinociceptive activity in sc dosed CD1 mouse assessed as increase in tail-flick latency measured up to 72 hrs post dose; type: functional, organism-based
# Summary of the method: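 Radiant heat tail-flick test in mice after subcutaneous injection of 150 μL per mouse. The peptide (0.56 μmol/mouse) was given coformulated with hydrogelator (2% v/w) or conjugated as a biogel (2% v/w). Hydrogelator alone and saline served as controls. Latency was followed as %MPE over time with AUC calculated. Groups were 6−8 mice, reported as mean ± SEM, with two-way ANOVA and Bonferroni post hoc test.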
# [14] = Prodrug conversion in human plasma assessed as H-Dmt-DArg-Phe-OH metabolite formation at 9 uM after 30 to 45 mins by LC-MS analysis; type: ADME, cell-free; summary of the method: as §2
# [15] = Half life in human plasma at 9 uM at 37 degC by LC-MS analysis; type: ADME, cell-free; summary of the method: as §2
# [16] = tested on: Mus musculus; test: Antinociceptive activity in CD1 mouse assessed as increase in tail-flick latency at 4.2 umol/kg, sc measured up to 3 to 4 hrs post dose; type: functional, organism-based; summary of the method: as §1
# [17] = tested on: Mus musculus; test: Antinociceptive activity in CD1 mouse assessed as increase in tail-flick latency at 3.9 umol/kg, sc measured up to 3 to 4 hrs post dose; type: functional, organism-based
# Summary of the method: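 Radiant heat tail-flick test on an analgesiometer after subcutaneous injection of solutions in mice. Doses were 3.0, 3.9, 4.2 or 6.8 μmol/kg, with saline as control. Response was expressed as %MPE over time and AUC was calculated. Groups were 6−8 mice, reported as mean ± SEM, with two-way ANOVA and Bonferroni post hoc test.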
# [18] = Metabolic stability in C57BL/6 mouse hind limb assessed as compound remaining at 150 ul, sc measured after 72 hrs post dose by SPECT/CT analysis; type: ADME, organism-based, Hindlimb; details: read-out: Stability
# Summary of the method: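 Hydrogel degradation was followed after subcutaneous injection in mice by determining the hydrogel volume remaining at the injection site, up to 72 h.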
# [19] = tested on: Mus musculus; test: Antinociceptive activity in CD1 mouse assessed as increase in tail-flick latency at 5.6 umol/kg, sc measured up to 7 hrs post dose; type: functional, organism-based
# [20] = tested on: Mus musculus; test: Antinociceptive activity in CD1 mouse assessed as increase in tail-flick latency at 0.58 umol/kg, sc co-formulated with H-Phe-Glu-Phe-Gln-Phe-Lys-NH2 measured up to 72 hrs post dose; type: functional, organism-based
# [21] = tested on: Mus musculus; test: Antinociceptive activity in sc dosed CD1 mouse assessed as increase in tail-flick latency measured up to 3 hrs post dose; type: functional, organism-based
# [22] = tested on: Mus musculus; test: Antinociceptive activity in CD1 mouse assessed as increase in tail-flick latency at 14 umol/kg, sc measured up to 96 hrs post dose relative to control; type: functional
# T1 sequence (P35372 whole entry): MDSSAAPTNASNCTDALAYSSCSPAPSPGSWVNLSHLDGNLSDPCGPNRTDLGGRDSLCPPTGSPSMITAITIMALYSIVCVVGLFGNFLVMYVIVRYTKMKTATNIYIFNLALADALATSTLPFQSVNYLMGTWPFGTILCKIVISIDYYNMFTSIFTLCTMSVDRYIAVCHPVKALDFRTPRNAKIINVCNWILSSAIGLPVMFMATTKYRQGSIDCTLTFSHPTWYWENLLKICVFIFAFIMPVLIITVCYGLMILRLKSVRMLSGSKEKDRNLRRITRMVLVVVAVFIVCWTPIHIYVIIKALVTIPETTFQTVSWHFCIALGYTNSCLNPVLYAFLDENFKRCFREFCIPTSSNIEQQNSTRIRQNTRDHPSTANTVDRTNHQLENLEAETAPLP
compound,measurement,setting,value
Cc1cc(O)cc(C)c1C[C@H](N)C(=O)N[C@H](CCCNC(=N)N)C(=O)N[C@@H](Cc1ccccc1)C(=O)O,Ki,[1],0.52 nM
same,EC50,[2],3.67 nM
same,Activity,[3],Active
Cc1cc(O)cc(C)c1C[C@H](N)C(=O)N1CCC[C@H]1C(=O)N[C@@H](Cc1ccccc1)C(=O)N[C@@H](Cc1ccccc1)C(=O)N[C@@H](CCC(N)=O)C(=O)N[C@@H](Cc1ccccc1)C(=O)N[C@@H](CCC(N)=O)C(=O)N[C@@H](Cc1ccccc1)C(=O)N[C@@H](CCCCN)C(N)=O (H-[Dmt]PFFQFQFK-NH2),Ki,[1],5 to 141 nM
Cc1cc(O)cc(C)c1C[C@H](N)C(=O)N[C@H](CCCCN)C(=O)N[C@@H](Cc1ccccc1)C(=O)N[C@@H](Cc1ccccc1)C(N)=O,Activity,[4],Active
same,Activity,[5],Active
same,Activity,[6],inactive
same,EC50,[2],0.1 to 0.86 nM
Cc1cc(O)cc(C)c1C[C@H](N)C(=O)N[C@H](CCCCN)C(=O)N[C@@H](Cc1ccccc1)C(=O)N[C@@H](Cc1ccccc1)C(=O)N[C@@H](CCC(=O)O)C(=O)N[C@@H](Cc1ccccc1)C(=O)N[C@@H](CCC(N)=O)C(=O)N[C@@H](Cc1ccccc1)C(=O)N[C@@H](CCCCN)C(N)=O (H-[Dmt][dK]FFEFQFK-NH2),Ki,[1],5 to 141 nM
same,Activity,[7],Active
Cc1cc(O)cc(C)c1C[C@H](N)C(=O)N[C@H](CCCNC(=N)N)C(=O)N[C@H]1Cc2ccccc2CN(CCC(N)=O)C1=O,Activity,[8],Active
same,Activity,[6],inactive
same,Activity,[9],Active
Cc1cc(O)cc(C)c1C[C@H](N)C(=O)N1CCC[C@H]1C(=O)N[C@@H](Cc1c[nH]c2ccccc12)C(=O)N[C@@H](Cc1ccccc1)C(N)=O,Activity,[6],inactive
same,EC50,[2],0.1 to 0.86 nM
same,MPE,[10],<80%
Cc1cc(O)cc(C)c1C[C@H](N)C(=O)N[C@H](CCCNC(=N)N)C(=O)N[C@@H](Cc1ccccc1)C(=O)N[C@@H](Cc1ccccc1)C(=O)N[C@@H](CCC(N)=O)C(=O)N[C@@H](Cc1ccccc1)C(=O)N[C@@H](CCC(N)=O)C(=O)N[C@@H](Cc1ccccc1)C(=O)N[C@@H](CCCCN)C(N)=O (H-[Dmt][dR]FFQFQFK-NH2),Drug metabolism,[11],Metabolite_Detected
same,Drug metabolism,[12],Metabolite_Detected
same,Activity,[13],Active
same,Drug metabolism,[14],Metabolite_Detected
same,half-life at 9 µM,[15],16 min
Cc1cc(O)cc(C)c1C[C@H](N)C(=O)N[C@H](CCCCN)C(=O)N[C@@H](Cc1ccccc1)C(=O)N[C@@H](Cc1ccccc1)C(=O)N[C@@H](CCC(N)=O)C(=O)N[C@@H](Cc1ccccc1)C(=O)N[C@@H](CCC(N)=O)C(=O)N[C@@H](Cc1ccccc1)C(=O)N[C@@H](CCCCN)C(N)=O (H-[Dmt][dK]FFQFQFK-NH2),Ki,[1],5 to 141 nM
same,Activity,[7],Active
Cc1cc(O)cc(C)c1C[C@H](N)C(=O)N1CCC[C@H]1C(=O)N[C@@H](Cc1ccccc1)C(=O)N[C@@H](Cc1ccccc1)C(=O)N[C@@H](CCC(=O)O)C(=O)N[C@@H](Cc1ccccc1)C(=O)N[C@@H](CCC(N)=O)C(=O)N[C@@H](Cc1ccccc1)C(=O)N[C@@H](CCCCN)C(N)=O,Ki,[1],5 to 141 nM
Cc1cc(O)cc(C)c1C[C@H](N)C(=O)N[C@H](CCCNC(=N)N)C(=O)N[C@@H](Cc1ccccc1)C(=O)N[C@@H](Cc1ccccc1)C(=O)N[C@@H](CCC(N)=O)C(=O)O,Ki,[1],0.34 nM
same,EC50,[2],0.28 nM
same,Activity,[16],Active
Cc1cc(O)cc(C)c1C[C@H](N)C(=O)N[C@H](CCCNC(=N)N)C(=O)N[C@H]1Cc2ccccc2CN(CCC(=O)N[C@@H](Cc2ccccc2)C(=O)N[C@@H](CCC(N)=O)C(=O)N[C@@H](Cc2ccccc2)C(=O)N[C@@H](CCC(N)=O)C(=O)N[C@@H](Cc2ccccc2)C(=O)N[C@@H](CCCCN)C(N)=O)C1=O (H-[Dmt][dR][X1]FQFQFK-NH2),Ki,[1],5 to 141 nM
Cc1cc(O)cc(C)c1C[C@H](N)C(=O)N[C@H](CCCNC(=N)N)C(=O)N[C@@H](Cc1ccccc1)C(=O)N[C@@H](Cc1ccccc1)C(=O)N[C@@H](CCC(N)=O)C(=O)N[C@@H](Cc1ccccc1)C(=O)N[C@@H](CCC(N)=O)C(=O)O,Ki,[1],6.16 nM
same,EC50,[2],47.5 nM
same,Activity,[17],Active
Cc1cc(O)cc(C)c1C[C@H](N)C(=O)N1CCC[C@H]1C(=O)N[C@@H](Cc1c[nH]c2ccccc12)C(=O)N[C@@H](Cc1ccccc1)C(=O)N[C@@H](CCC(N)=O)C(=O)N[C@@H](Cc1ccccc1)C(=O)N[C@@H](CCC(N)=O)C(=O)N[C@@H](Cc1ccccc1)C(=O)N[C@@H](CCCCN)C(N)=O (H-[Dmt]PWFQFQFK-NH2),Ki,[1],5 to 141 nM
H-FQFQFK-NH2,remaining at 72 h,[18],20%
Cc1cc(O)cc(C)c1C[C@H](N)C(=O)N[C@H](CCCNC(=N)N)C(=O)N[C@@H](Cc1ccccc1)C(=O)N[C@@H](Cc1ccccc1)C(N)=O,Ki,[1],0.037 nM
same,Activity,[19],Active
same,Activity,[5],Active
same,Activity,[6],inactive
same,EC50,[2],0.19 nM
N=C(N)NCCC[C@@H](NC(=O)[C@@H](N)Cc1ccc(O)cc1)C(=O)N[C@@H](Cc1ccccc1)C(=O)N[C@@H](Cc1ccccc1)C(=O)N[C@@H](CCC(N)=O)C(=O)N[C@@H](Cc1ccccc1)C(=O)N[C@@H](CCC(N)=O)C(=O)N[C@@H](Cc1ccccc1)C(=O)N[C@@H](CCCCN)C(N)=O,half-life at 9 µM,[15],18 min
H-FEFQFK-NH2,remaining at 72 h,[18],20%
Cc1cc(O)cc(C)c1C[C@H](N)C(=O)N[C@H](CCCNC(=N)N)C(=O)N[C@@H](Cc1ccccc1)C(=O)N[C@@H](Cc1ccccc1)C(=O)N[C@@H](CCC(N)=O)C(=O)N[C@H](CC(=O)N[C@@H](Cc1ccccc1)C(=O)N[C@@H](CCC(N)=O)C(=O)N[C@@H](Cc1ccccc1)C(=O)N[C@@H](CCCCN)C(N)=O)Cc1ccccc1 (H-[Dmt][dR]FFQ[β3hF]FQFK-NH2),Ki,[1],5 to 141 nM
same,Activity,[20],inactive
same,Activity,[21],inactive
same,half-life at 9 µM,[15],123 min
Cc1cc(O)cc(C)c1C[C@H](N)C(=O)N1CCC[C@H]1C(=O)N[C@@H](Cc1ccccc1)C(=O)N[C@@H](Cc1ccccc1)C(N)=O,MPE,[22],<80%
same,Activity,[6],inactive
same,EC50,[2],0.1 to 0.86 nM
